{"source": "ChEMBL document CHEMBL3259539", "about": "“A fragment-based method to discover irreversible covalent inhibitors of cysteine proteases” (J Med Chem, 2014)", "key": {"Papain (Carica papaya) [1]": {"target": "T1, Papain (Carica papaya) (UniProt P00784)", "T1 sequence (whole entry)": "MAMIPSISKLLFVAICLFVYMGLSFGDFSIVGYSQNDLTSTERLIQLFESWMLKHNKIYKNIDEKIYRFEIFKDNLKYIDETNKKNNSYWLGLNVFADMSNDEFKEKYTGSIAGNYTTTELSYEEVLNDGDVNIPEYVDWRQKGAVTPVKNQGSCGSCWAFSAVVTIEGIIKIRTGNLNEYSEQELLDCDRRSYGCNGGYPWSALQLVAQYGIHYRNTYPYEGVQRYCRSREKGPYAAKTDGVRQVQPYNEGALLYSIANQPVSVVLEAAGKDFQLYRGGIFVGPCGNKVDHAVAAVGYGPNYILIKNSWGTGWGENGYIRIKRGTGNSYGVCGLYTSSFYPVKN", "assay": "Irreversible inhibition of papain after 1 hr incubation at 100 uM by ESI-MS analysis", "summary_of_the_method": "(§1)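 Enzyme at 10 μM (papain; recombinant GST-HRV3C protease; recombinant USP08) in 50 mM HEPES, 150 mM NaCl, 0.1 mM EDTA, pH 7.5, with a 10-fragment mixture at 100 μM each (final) and 1% DMSO. Incubated at 23 °C, 1 h for papain and HRV3C, 4 h for USP08. Gel-filtered, then intact-protein LC/ESI-MS with maximum-entropy deconvolution.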"}, "Papain (Carica papaya) [2]": {"target": "T1, Papain (Carica papaya)", "assay": "Irreversible inhibition of papain after 1 hr incubation at 100 uM by ESI-MS analysis in presence of 10 mM glutathione"}, "Papain (Carica papaya) [3]": {"target": "T1, Papain (Carica papaya)", "assay": "Irreversible inhibition of papain assessed as binding affinity cysteine after 1 hr incubation at 100 uM by ESI-MS analysis"}, "Papain (Carica papaya) [4]": {"target": "T1, Papain (Carica papaya)", "assay": "Irreversible inhibition of papain assessed as binding affinity cysteine after 1 hr incubation at 1 mM by ESI-MS analysis"}, "Papain (Carica papaya) [5]": {"target": "T1, Papain (Carica papaya)", "assay": "Irreversible inhibition of papain assessed as covalent adducts after 16 to 64 hrs incubation at 100 uM by MS analysis"}, "Papain (Carica papaya) [6]": {"target": "T1, Papain (Carica papaya)", "assay": "Inhibition of papain by first-order papain inhibition plot", "summary_of_the_method": "(§2)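 Papain preactivated with 1 mM DTT for 30 min, then 3.84 μM preincubated up to 1 h with varying inhibitor in 50 mM Na3PO4/2 mM EDTA pH 6.2:acetonitrile (4:1). Aliquots taken every 10 min into 400 μM Cbz-Gly-ONp; p-nitrophenol absorbance followed, in duplicate. kobs from ln(% activity) vs time slopes; kinact/KI from kobs vs [I] slope (Kitz–Wilson).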"}, "Papain (Carica papaya) [7]": {"target": "T1, Papain (Carica papaya)", "assay": "Ratio of Kinact to Ki for papain by second-order papain inhibition plot", "summary_of_the_method": "as §2"}, "[8]": {"target": "T2, Ubiquitin carboxyl-terminal hydrolase 8 (Homo sapiens) (UniProt P40818)", "T2 sequence (whole entry)": "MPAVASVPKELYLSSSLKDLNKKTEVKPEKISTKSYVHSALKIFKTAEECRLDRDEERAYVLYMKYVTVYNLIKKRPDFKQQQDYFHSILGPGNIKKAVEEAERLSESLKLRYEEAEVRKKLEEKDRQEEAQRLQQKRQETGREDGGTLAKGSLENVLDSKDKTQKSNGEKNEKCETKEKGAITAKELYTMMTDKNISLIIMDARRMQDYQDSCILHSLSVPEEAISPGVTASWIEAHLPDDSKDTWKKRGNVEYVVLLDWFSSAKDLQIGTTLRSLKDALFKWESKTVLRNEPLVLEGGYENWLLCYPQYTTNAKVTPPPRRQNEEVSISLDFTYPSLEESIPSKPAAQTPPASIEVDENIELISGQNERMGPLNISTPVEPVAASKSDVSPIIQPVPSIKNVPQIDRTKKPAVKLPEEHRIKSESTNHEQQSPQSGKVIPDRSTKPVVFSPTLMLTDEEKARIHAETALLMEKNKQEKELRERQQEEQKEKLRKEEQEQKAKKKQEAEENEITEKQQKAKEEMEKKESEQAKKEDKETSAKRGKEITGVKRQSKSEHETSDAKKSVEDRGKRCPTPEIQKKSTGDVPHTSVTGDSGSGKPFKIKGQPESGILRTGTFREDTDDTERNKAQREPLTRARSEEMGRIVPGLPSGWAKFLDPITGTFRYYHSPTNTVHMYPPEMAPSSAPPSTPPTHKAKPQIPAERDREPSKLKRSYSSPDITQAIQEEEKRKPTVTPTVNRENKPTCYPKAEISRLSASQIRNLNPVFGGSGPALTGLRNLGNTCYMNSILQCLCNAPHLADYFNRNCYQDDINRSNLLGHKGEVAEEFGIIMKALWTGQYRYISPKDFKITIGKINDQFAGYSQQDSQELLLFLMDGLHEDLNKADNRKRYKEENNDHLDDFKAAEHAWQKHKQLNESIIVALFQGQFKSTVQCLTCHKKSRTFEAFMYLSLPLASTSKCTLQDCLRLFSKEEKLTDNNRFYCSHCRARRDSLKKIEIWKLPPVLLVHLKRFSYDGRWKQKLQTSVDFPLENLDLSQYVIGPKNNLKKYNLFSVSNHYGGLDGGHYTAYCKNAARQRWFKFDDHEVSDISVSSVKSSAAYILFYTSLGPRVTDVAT", "assay": "Binding affinity to deubiquitinase USP08 (unknown origin) assessed as labeling after 4 hrs incubation", "summary_of_the_method": "as §1"}, "[9]": {"target": "T3, Human rhinovirus A protease (Human rhinovirus sp.) (UniProt Q4U254)", "T3 sequence (whole entry)": "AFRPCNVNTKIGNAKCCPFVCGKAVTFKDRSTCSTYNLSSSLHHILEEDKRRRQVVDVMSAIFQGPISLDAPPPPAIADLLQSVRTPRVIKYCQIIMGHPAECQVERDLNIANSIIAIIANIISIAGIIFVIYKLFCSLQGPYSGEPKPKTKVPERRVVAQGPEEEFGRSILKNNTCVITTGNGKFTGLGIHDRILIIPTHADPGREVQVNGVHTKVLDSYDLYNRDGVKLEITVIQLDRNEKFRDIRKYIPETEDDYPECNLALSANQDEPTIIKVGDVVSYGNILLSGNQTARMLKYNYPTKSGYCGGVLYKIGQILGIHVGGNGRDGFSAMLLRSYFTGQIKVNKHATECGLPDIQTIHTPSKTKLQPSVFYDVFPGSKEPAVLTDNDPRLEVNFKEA", "assay": "Binding affinity to GST-tagged human rhinovirus 3C protease assessed as labeling after 1 hr", "summary_of_the_method": "as §1"}}, "note": "Calls of active or inactive are those of the source. No cut-off for these calls is given here.", "data": [{"smiles": "COC(=O)/C=C/CNC(=O)c1cc(-c2ccc(C)cc2)no1", "values": [{"measurement": "inhibition", "setting": "Papain (Carica papaya) [1]", "value": "Active"}, {"measurement": "inhibition", "setting": "Papain (Carica papaya) [2]", "value": "Active"}, {"measurement": "inhibition", "setting": "Papain (Carica papaya) [3]", "value": "Active"}, {"measurement": "inhibition", "setting": "Papain (Carica papaya) [4]", "value": "Active"}, {"measurement": "inhibition", "setting": "Papain (Carica papaya) [5]", "value": "Active"}, {"measurement": "inhibition", "setting": "Papain (Carica papaya) [6]", "value": "Active"}, {"measurement": "Ratio", "setting": "Papain (Carica papaya) [7]", "value": 1.23}, {"measurement": "Activity", "setting": "[8]", "value": "inactive"}]}, {"smiles": "COC(=O)/C=C/CNC(=O)c1cc2cc(Cl)cc(OC)c2o1", "values": [{"measurement": "Activity", "setting": "[9]", "value": 20, "unit": "%"}]}, {"smiles": "COC(=O)/C=C/CNC(=O)[C@@H](CNC(C)=O)CC(C)C", "values": [{"measurement": "Ratio", "setting": "Papain (Carica papaya) [7]", "value": 1.1}]}, {"smiles": "COC(=O)/C=C/CNC(=O)[C@@H](CNC(C)=O)Cc1ccccc1", "values": [{"measurement": "Ratio", "setting": "Papain (Carica papaya) [7]", "value": 6.58}]}, {"smiles": "COC(=O)/C=C/CNC(=O)C1CCN(C(=O)CC(C)C)CC1", "values": [{"measurement": "inhibition", "setting": "Papain (Carica papaya) [1]", "value": "Active"}, {"measurement": "inhibition", "setting": "Papain (Carica papaya) [2]", "value": "Active"}, {"measurement": "inhibition", "setting": "Papain (Carica papaya) [3]", "value": "Active"}, {"measurement": "inhibition", "setting": "Papain (Carica papaya) [4]", "value": "Active"}, {"measurement": "inhibition", "setting": "Papain (Carica papaya) [5]", "value": "Active"}, {"measurement": "inhibition", "setting": "Papain (Carica papaya) [6]", "value": "Active"}, {"measurement": "Ratio", "setting": "Papain (Carica papaya) [7]", "value": 0.461}, {"measurement": "Activity", "setting": "[8]", "value": "inactive"}]}, {"smiles": "COC(=O)/C=C/CNC(=O)c1ccc(C2CCCO2)s1", "note": "(configuration not stated)", "values": [{"measurement": "Ratio", "setting": "Papain (Carica papaya) [7]", "value": 0.037}]}, {"smiles": "COC(=O)/C=C/CNC(=O)c1ccc2ccccc2n1", "values": [{"measurement": "Activity", "setting": "[9]", "value": 20, "unit": "%"}]}, {"smiles": "COC(=O)/C=C/CNC(=O)[C@H](CNC(C)=O)Cc1ccccc1", "values": [{"measurement": "Ratio", "setting": "Papain (Carica papaya) [7]", "value": 0.386}]}, {"smiles": "COC(=O)/C=C/CNC(=O)c1sc(-c2ccccc2F)nc1C", "values": [{"measurement": "inhibition", "setting": "Papain (Carica papaya) [1]", "value": "Active"}, {"measurement": "inhibition", "setting": "Papain (Carica papaya) [2]", "value": "Active"}, {"measurement": "inhibition", "setting": "Papain (Carica papaya) [3]", "value": "Active"}, {"measurement": "inhibition", "setting": "Papain (Carica papaya) [4]", "value": "Active"}, {"measurement": "inhibition", "setting": "Papain (Carica papaya) [5]", "value": "Active"}, {"measurement": "inhibition", "setting": "Papain (Carica papaya) [6]", "value": "Active"}, {"measurement": "Ratio", "setting": "Papain (Carica papaya) [7]", "value": 0.409}, {"measurement": "Activity", "setting": "[8]", "value": 30, "unit": "%"}]}, {"smiles": "COC(=O)/C=C/CNC(=O)c1ccccc1NC(=O)Nc1ccc(Cl)cc1", "values": [{"measurement": "Activity", "setting": "[8]", "value": 30, "unit": "%"}]}, {"smiles": "COC(=O)/C=C/CNC(=O)c1csc(-c2cccs2)n1", "values": [{"measurement": "Activity", "setting": "[9]", "value": 35, "unit": "%"}]}]}
